# Assay outcomes (PubChem)
# Thrombin inh: inhibitors of human thrombin. 220,000 compounds, 0.26% hits. inhibition, % at 5 µM. P00734. alpha-thrombin, Boc-VPR-AMC fluorogenic substrate cleavage;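 active = inhibition at or above 40%; inactive = inhibition below 40%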;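 note: 0% = enzyme with no compound and 100% = wells without enzyme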
#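 System: Human alpha-thrombin protein | Medium: pH 7.5 Tris (50 mM) with NaCl 150 mM, Tween 20 0.05% | Times: Enzyme reaction carried out at room temperature | Detection: AMC fluorescence, 355/460 nm | Evaluation: Percent inhibition scaled between no-compound controls and no-enzyme blanks | Benchmarks: Enzyme without compound as high, wells lacking enzyme as low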
# FXIa inh 1536: factor XIa (human) inhibition; P03951; purified FXIa, Boc-Glu-Ala-Arg-AMC fluorogenic substrate; inhibition, % at 5 µM; 220,000 compounds, 0.14% hits; AID 798;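 active = inhibition of at least 40%; inactive = inhibition below 40%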;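 note: fluorescence of freed AMC excited at 355 nm; 0% = enzyme without compound and 100% = no enzyme blank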
# FXIIa inh 1536: inhibitors of human coagulation factor XIIa | 220,000 compounds, 0.3% hits | inhibition, % at 5 µM | purified FXIIa, Boc-QGR-AMC fluorogenic substrate, 2 h | P00748 | AID 800; in the data active = inhibition above about 40%;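 note: 0% = enzyme with no compound and 100% = blank without enzyme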
# STAT3 act: STAT3 signaling activation | U3A cells, IL-6 STAT3-luciferase reporter, luminescence; 100% = signal with IL-6 EC80 alone | activation (% of control), % at 5.6 µM | 190,000 compounds, 0.91% hits | AID 871;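 active = activation above the screen-wide mean of compound activation plus 3 SD, cut at about 130% in these data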;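 note: 0% = background luminescence of wells with medium and substrate only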
#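 Test system: human U3A cells carrying STAT3-luciferase construct; control set: IL-6-only wells as 100% reference; timing: compound pre-incubation 1 h before IL-6, then 6 h stimulation at 37 °C; also added: IL-6 stimulus at 33 ng/mL final; evaluation: % activation versus median of IL-6-stimulated wells; detection: reporter luminescence signal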
# AHR activator: activates the human aryl hydrocarbon receptor. AHR-responsive luciferase reporter cells, luminescence. AID 2796. 320,000 compounds, 2.5% hits. activation, % at 5 µM; in the data active = activation above about 47%;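 note: 0% = vehicle wells and 100% = reference agonist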
# KLK5 inh: blocks human kallikrein 5 protease activity; recombinant hK5, fluorogenic AMC substrate cleavage; Q9Y337; inhibition, % at 5 µM; 210,000 compounds, 0.59% hits; AID 873;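 active = inhibition of 40% or more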;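 note: 0% = enzyme controls without compound and 100% = no-enzyme blanks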
# Target sequence (Q9Y337 67-293 limits assumed): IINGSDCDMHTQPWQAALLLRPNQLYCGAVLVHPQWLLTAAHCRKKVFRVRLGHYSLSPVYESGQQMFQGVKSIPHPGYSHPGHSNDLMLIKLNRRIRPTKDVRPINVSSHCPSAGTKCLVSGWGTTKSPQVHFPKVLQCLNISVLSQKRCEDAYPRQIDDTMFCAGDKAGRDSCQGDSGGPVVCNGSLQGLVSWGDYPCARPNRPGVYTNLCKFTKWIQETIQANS
# * = called active by the depositor; . = not tested or not shown. Only some compounds are listed: those with a hit (about 3.5% of all), similar ones and a draw of the others.
SMILES,Thrombin inh,FXIa inh 1536,FXIIa inh 1536,STAT3 act,AHR activator,KLK5 inh
COc1cccc(NC(=S)NNC(=O)c2ccccc2OC(F)F)c1,3,6,8,83,3,-227
CCCCOc1ccc(-c2nnn(C(C)(C)C(=O)OC)n2)cc1,2,-11,-3,99,2,140*
CCOc1ccc(OCCCCOc2ccccc2C(C)=O)cc1,7,-3,6,96,10,-1
COc1cc(OC)cc(-c2cc3cc(F)ccc3cn2)c1,.,.,.,.,17,.
O=C(Nc1ccc(Cl)c(Cl)c1)NC1CCS(=O)(=O)C1 (stereo unspecified),.,.,.,.,4,.
COc1cccc(-c2nc(CS(=O)(=O)CC(=O)N3CCCCC3)c(C)o2)c1,.,.,.,.,6,.
CC1CCN(C(=O)CSc2nnc(-c3ccccc3F)o2)CC1,.,.,.,.,0,.
NC(=O)CSCc1nc2ccccc2s1,-1,1,9,135*,10,-2
COc1ccc(S(=O)(=O)N2CCOC23CCN(S(C)(=O)=O)CC3)cc1,.,.,.,.,-1,.
C#CCOCCOCCOCCNc1nc(N2CCN(C(=O)Cn3cc(CC(C)O)nn3)CC2)nc(N2CCN(C(=O)[C@H](C)n3cc(CCCN=C(N)N)nn3)CC2)n1 (stereo partly specified),40*,3,9,97,2,-7
O=C(O)CCCC(=O)N1N=C(c2ccccc2)CC1c1cccs1 (stereo unspecified),7,49*,25,.,-2,24
Nc1nc(N)c(C=Nc2ccc(Br)cc2)c(Nc2ccc(Br)cc2)n1,-2,-8,4,.,99*,-2
COc1ccc(CCNC(=O)COC(=O)c2cc(S(=O)(=O)N3CCOCC3)ccc2C)cc1OC,.,.,.,.,0,.
CCn1c2ccccc2c2cc(NC(=O)CSc3nnc(-c4cccc(OC)c4)n3N)ccc21,5,-3,8,105,64*,-3
O=C1CC(c2ccccc2)CC(O)=C1C=Nc1ccccc1Cl (stereo unspecified),0,7,9,92,7,-11
COc1cc(-c2nnc(COC(=O)c3ccc(C)o3)o2)cc(OC)c1OC,.,.,.,.,-2,.
Cc1nn(C)cc1/C=N/NC(=S)Nc1ccc(Cl)cc1Cl,-2,-1,5,92,27,-25
CCn1cc(C(=O)NCc2ccc(Cl)cc2)c(=O)c2cc(S(=O)(=O)N3CCOCC3)ccc21,56*,6,14,102,1,-6
Clc1ccc(-c2csc(N/N=C\c3cccnc3)n2)cc1,1,10,14,90,-2,-10
COc1ccccc1Nc1ccc(NC(=O)c2cccc([N+](=O)[O-])c2C)cc1,.,.,.,.,11,.
CC1=CCC2C(=O)N(c3cccc(C(=O)Nc4ccc(Cl)cc4)c3)C(=O)C2C1 (stereo unspecified),.,.,.,.,69*,.
O=C(c1cc[n+]([O-])cc1)N1CCCC(N2CCN(c3cccc(C(F)(F)F)c3)CC2)C1 (stereo unspecified),.,.,.,.,1,.
N#Cc1c(Nc2ccccc2)sc(C(=O)C2CC2)c1N,-8,0,12,100,49*,-2
CCn1ncc(Br)c1C(=O)Nc1sc2c(c1C(N)=O)CCC2,-7,-2,10,82,49*,4
CC(=O)C1=C(O)C(=O)N(CCc2ccccc2)C1c1ccccc1[N+](=O)[O-] (stereo unspecified),-7,-2,6,120,49*,-24
SMILES,Thrombin inh,FXIa inh 1536,FXIIa inh 1536,STAT3 act,AHR activator,KLK5 inh
Cc1cc(C)c(CSc2ncnc3nc[nH]c23)c(C)c1,-9,-6,4,105,2,-2
O=C(NCCCl)Nc1cccnc1Cl,-4,-3,5,106,-1,-5
Cc1cc(C(F)(F)F)c(C#N)c(SCC(=O)Nc2nc3ccccc3s2)n1,-4,3,5,120,57*,-13
Cc1cc(C)cc(NC(=O)c2ccc(CNc3c(N4CCCC4)c(=O)c3=O)cc2)c1,1,4,6,.,4,4
Cc1ccc(NC(=O)CC2SCCNC2=O)cc1Cl (stereo unspecified),1,1,14,106,6,6
CCOC(=O)N1CCC(N2CC34C=CC(O3)C(C(=O)Nc3ccc(C)cc3)C4C2=O)CC1 (stereo unspecified),-3,2,14,100,77*,-8
Cc1ccc(N(CC(=O)NC2CCCC2)C(=O)CNC(=O)c2cccs2)c(C)c1,.,.,.,.,0,.
COc1ccc(CN2C(=O)c3ccccc3C2C(=O)NC2CCCCCC2)c(OC)c1 (stereo unspecified),47*,31,33,97,.,22
